C8 TRAIL sens: caspase-8 TRAIL sensitization | NB7+C8 cells + TRAIL, ATPlite viability luminescence | inhibition (viability loss, TRAIL sensitization), % at 10 µM | 360,000 tested, 1% active;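 active = compounds causing at least 50% loss of cell viability in the single-dose screen, relative to plate controls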
STAT3 act-1: increases IL-6 driven STAT3 reporter signal | U3A cells, IL-6 STAT3-luciferase reporter, luminescence; 100% = signal with IL-6 EC80 alone | activation (% of control), % at 5.6 µM | 190,000 tested, 0.91% active;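 active = activation above the screen-wide mean of compound activation plus 3 SD, cut at about 130% in these data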;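 note: 0% = background luminescence of wells with medium and substrate only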
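System – human U3A cells carrying STAT3-luciferase construct · Probe or stimulus – Interleukin-6, 33 ng/mL · Schedule – compound 1 h, then IL-6 6 h at 37 °C · Signal – luminescence from STAT3-driven luciferase reporter · Evaluation – percent of IL-6-only median luminescence · Benchmarks – IL-6-only high control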
STAT3 inh-1: reduces IL-6 driven STAT3 reporter signal | inhibition, % at 5.5 µM | 190,000 tested, 0.89% active | U3A cells, IL-6 STAT3-luciferase reporter, luminescence; host cell line lacks STAT1;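 active = inhibition above the mean inhibition across all screened compounds plus 3 SD, cut at about 44% in these data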;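 note: 0% = DMSO only wells and 100% = 100 µM nifuroxazide control wells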
PPC-1+TRAIL kill: PPC-1 cancer cell killing with TRAIL present; PPC-1 cells + TRAIL, ATPLite viability luminescence; cell killing (% activity), % at 4 µM or 5 µM; 220,000 tested, 0.41% active;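 active = cell killing above 50% in the first pass at 4 µM, then a duplicate retest at 5 µM averaging 50% or more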;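 note: plate controls were cells with TRAIL plus DMSO for no effect and medium-only wells lacking cells for full effect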
HSP90 inh: HSP90 refolding inhibition in rabbit reticulocyte lysate | 290,000 tested, 0.91% active | inhibition, % at 5.6 µM | AID 1789 | luciferase refolding luminescence, 3 h;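 active = inhibition above the screen-wide mean plus 3 SD, computed separately per campaign, cut at about 16% in these data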;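 note: 0% = DMSO wells and 100% = 60 µM geldanamycin wells; inhibitors lower the luminescence because luciferase stays unfolded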
STAT1 inh-1: STAT1 signaling inhibition. inhibition, % at 5.5 µM. AID 920. NIH 3T3 STAT1-luciferase reporter, IFN-gamma, luminescence. 200,000 tested, 0.35% active;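 active = inhibition above a set limit, the mean inhibition across all tested compounds plus 3 SD, cut at about 34% in these data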;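 note: 0% = IFN-gamma with DMSO and 100% = IFN-gamma with 300 µM nifuroxazide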
STAT3 inh-2: STAT3 inhibition, confirmation assay. shares compounds with STAT3 inh-1. U3A cells, IL-6 STAT3 luciferase reporter, luminescence; cell line lacks STAT1. inhibition, % at 5.7 µM. 1,200 tested, 45% active. AID 1265;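 active = inhibition above the hit cutoff computed for the primary STAT3 screen, cut at about 44% in these data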;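 note: 0% = IL-6 plus DMSO and 100% = IL-6 plus nifuroxazide control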
NFkB inh STAT3ct: counter-screen for STAT3 inhibitors: NF-kappaB inhibition; 1,200 tested, 36% active; shares compounds with STAT3 inh-1; inhibition, % at 5.7 µM; HEK293T NF-kB luciferase reporter, TNF-alpha induced;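 active = inhibition above the mean of solvent-only control wells plus 3 SD, cutoff set per campaign, cut at about 13% in these data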;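 note: 0% = TNF-alpha with DMSO and 100% = TNF-alpha with MG high control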
STAT1 inh STAT3c: STAT1 inhibition in STAT3 inhibitor counter-screen | shares compounds with STAT3 inh-1 | NIH 3T3 STAT1-luciferase reporter, IFN-gamma induced, luminescence | inhibition, % at 5.7 µM | 1,200 tested, 27% active | AID 1317;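 active = inhibition above the mean plus 3 SD of solvent-only control wells, limit set per screening run, cut at about 16% in these data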;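 note: 0% = DMSO with IFN-gamma and 100% = nifuroxazide control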
STAT3 act-2: confirmation of STAT3 signaling activators; shares compounds with STAT3 act-1; U3A STAT3-luciferase reporter, IL-6 potentiation, luminescence; U3A cells lack STAT1; 100 means same as IL-6 alone; potentiation (% of control), % at 5.7 µM; 1,200 tested, 64% active; AID 1267;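 active = percent activation of the STAT3 luciferase reporter above a set limit taken from the earlier primary screen, cut at about 130% in these data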;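 note: 0% = background signal of medium plus substrate and 100% = median of IL-6 with DMSO wells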
NFkB act 2: NF-kappaB activation in STAT3 activator counter-screen; shares compounds with STAT3 act-1; human cells, NF-kappaB reporter activation; activation (% of control), % at 5.7 µM; 1,200 tested, 11% active; AID 1309; in the data active = activation above about 120%;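 note: reporter induced by TNF-alpha stimulation; 100% = median of stimulated DMSO wells and 0% = no signal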
STAT1 act STAT3c: STAT1 activation in STAT3 activator counter-screen | shares compounds with STAT3 act-1 | NIH 3T3 STAT1-luciferase reporter, IFN-gamma, luminescence | activation (% of control), % at 5.7 µM | 1,200 tested, 13% active;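 active = activation above the solvent-only control well mean plus 3 SD, set per screening run, cut at about 120% in these data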;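 note: 100% = IFN-gamma with DMSO median signal so 100% means no change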
STAT1 inh-2: STAT1 inhibition, confirmation assay | inhibition, % at 5.5 µM | 200 tested, 55% active | shares compounds with STAT1 inh-1 | AID 1263 | NIH 3T3 STAT1-luciferase reporter, IFN-gamma, luminescence;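 active = triplicate mean inhibition exceeding the hit cutoff computed for the primary STAT1 screen, cut at about 35% in these data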;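 note: 0% = DMSO with IFN-gamma and 100% = 300 µM nifuroxazide with IFN-gamma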
NFkB inh: counter-screen for STAT1 inhibitors: NF-kappaB inhibition. 200 tested, 30% active. HEK293T NF-kB luciferase reporter, TNF-alpha induced, luminescence. shares compounds with STAT1 inh-1. inhibition, % at 5.7 µM. AID 1303;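 active = inhibition above the mean of solvent-only control wells plus 3 SD of those wells, cut at about 15% in these data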;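 note: 0% = DMSO with TNF-alpha and 100% = MG-132 control with TNF-alpha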
STAT3 inh 2: inhibits STAT3, counter-screen to STAT1 inhibitors; shares compounds with STAT1 inh-1; inhibition, % at 5.7 µM; 200 tested, 20% active; AID 1310; U3A cells, IL-6 STAT3 luciferase reporter, luminescence; cells lacking STAT1;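 active = inhibition above the mean of solvent-only control wells plus 3 SD, set per campaign, cut at about 25% in these data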;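 note: 0% = IL-6 plus DMSO and 100% = IL-6 plus nifuroxazide control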
PPC-1 tox: kills PPC-1 cells; PPC-1 viability, ATPlite luminescence, overnight; shares compounds with PPC-1+TRAIL kill; cytotoxicity, % at 5 µM; 1,200 tested, 50% active;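 active = reconfirmed compounds whose average cytotoxicity reaches 50% or more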;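 note: 0% = DMSO-treated cells and 100% = wells holding medium but no cells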
* hit, by the source's call; . = no result given. Rows were chosen to be rich in hits. Some 2.3% of all compounds tested hit in one or more screens of this group.

SMILES	C8 TRAIL sens	STAT3 act-1	STAT3 inh-1	PPC-1+TRAIL kill	HSP90 inh	STAT1 inh-1	others
c1ccc2c(CN3CCCCCCC3)c[nH]c2c1	-13.1	152.8*	-55.9	-7.3	2.1	16.3	STAT3 act-2=149.3*;NFkB act 2=101.7;STAT1 act STAT3c=85.2
CN1C(=O)C(=Cc2ccc(OCC(=O)Nc3ccccc3)cc2)C(=O)N(C)C1=O	-16.8	.	.	.	-2.3	.
O=c1c2ccccc2nc(-c2ccc(-c3ccccc3)cc2)n1-c1ccncc1	3.6	143.9*	-36.2	-3.1	5.0	-1.4	STAT3 act-2=134.5*;NFkB act 2=103.3;STAT1 act STAT3c=109.6
C[C@@H]1O[C@@H](O[C@H]2C[C@@H](O)[C@]3(CO)[C@H]4[C@H](O)C[C@]5(C)[C@@H](C6COC(=O)C6)CC[C@]5(O)[C@@H]4CC[C@]3(O)C2)[C@H](O)[C@H](O)[C@H]1O (stereo not given in full)	38.9	52.8	55.7*	61.2*	3.0	9.6	STAT3 inh-2=31.7;NFkB inh STAT3ct=-26.0;STAT1 inh STAT3c=-3.7;PPC-1 tox=62.8*
CCOC(=O)C1=C(NC(=S)NC(=O)c2ccccc2)c2ccccc2CC12CCCC2	36.2	113.3	-11.2	16.3	5.0	-6.3
C=CCn1c(O)c(/C=C2/C=CC=N2)c(=O)[nH]c1=O	-5.5	94.5	2.4	14.4	-5.7	-6.2
CC(=O)OC1C(=O)OCC23CCC4(C)OC4C2OC2CC(OC(=O)C=CC=CC(=O)OCCC1C)C3(C)C21CO1 (stereo not given)	64.3*	.	.	.	.	.
Cc1cc(C)cc(N2C(=O)NC(=O)/C(=C\c3cccn3-c3ccccc3)C2=O)c1	0.2	105.8	-3.0	-9.1	-1.9	21.2
CCOC(=O)C(NC(=O)CC)(Nc1ccc(C(O)(C(=O)OCC)C(F)(F)F)cc1C)C(F)(F)F (stereo not given)	-14.1	95.0	11.0	5.0	3.0	-3.4
COc1ccc(C2(C#N)CC[N+](C)(C)CC2)cc1	10.6	92.7	16.1	4.4	-0.5	2.9
CCC(=NCCc1c[nH]c2ccccc12)c1c(O)n(-c2ccc(C)cc2)c(=O)[nH]c1=O	4.4	103.0	-3.2	11.4	1.6	6.0
CCC(CC)NCc1c[nH]c2ccccc12	1.3	146.1*	-51.4	5.2	0.8	12.5	STAT3 act-2=163.5*;NFkB act 2=111.9;STAT1 act STAT3c=101.0
O=C(c1ccc2c(=O)n(Cc3ccc4c(c3)OCO4)c(=S)[nH]c2c1)N1CCC2(CC1)OCCO2	8.3	95.0	9.9	8.4	-0.2	13.9
CC(=O)c1cn(Cc2ccccc2C#N)c2ccccc12	19.9	45.1	66.4*	11.8	-1.8	28.4	STAT3 inh-2=75.4*;NFkB inh STAT3ct=29.0*;STAT1 inh STAT3c=21.3*
O=C(C1CCN(c2nc3ccc(Br)cc3s2)CC1)N1CCC2(CC1)OCCO2	22.9	46.8	62.6*	1.0	0.0	-9.1	STAT3 inh-2=66.5*;NFkB inh STAT3ct=12.8;STAT1 inh STAT3c=-17.6
C1CC2OC2CC1C1CO1 (stereo not given)	13.5	.	.	.	.	.
Cc1cc(C)cc(N2C(=O)NC(=O)/C(=C\c3cccn3-c3ccc(Cl)cc3)C2=O)c1	3.8	110.5	-4.3	30.7	-1.2	38.2*	STAT1 inh-2=23.4;NFkB inh=-38.7;STAT3 inh 2=-21.2
CC(O)C1C=CC=CC(=O)OC2CC3OC4C5OC5(C)CCC4(COC(=O)C4OC4(C)C(O)CO1)C2(C)C31CO1 (stereo not given)	60.8*	.	.	.	.	.
Cc1ccc(-c2nc3ccccc3c(=O)n2-c2ccncc2)cc1	-1.8	99.0	3.4	7.6	1.2	-12.6
c1ccc2c(CN3CCN(C4CCCCC4)CC3)c[nH]c2c1	6.4	166.2*	-71.5	12.7	1.3	15.6	STAT3 act-2=146.3*;NFkB act 2=101.3;STAT1 act STAT3c=89.5
C[C@H](NC(=O)CCC(=O)N1C[C@H]2C[C@H](C1)c1cccc(=O)n1C2)c1ccccc1	5.6	.	.	.	-3.4	.
O=c1[nH]c(=O)n(Cc2ccccc2Cl)c(O)c1/C=C1/C=CC=N1	-13.4	138.9*	-42.6	10.8	-2.0	1.0	STAT3 act-2=123.6;NFkB act 2=105.8;STAT1 act STAT3c=102.4
CCC12CN3CCN(CC(C3)/C1=N/NC(=O)c1ccncc1)C2	-6.1	96.7	6.2	12.5	-3.2	-0.6
CC(=O)N(C1=NCCCS1)c1ccc(Cl)cc1	-10.8	100.8	2.5	-15.5	-1.6	-0.3
Cc1nc2c(c(=O)[nH]1)C(c1ccccc1Cl)c1c(c3ccccc3oc1=O)O2 (stereo not given)	.	.	.	22.3	3.3	.
Brc1ccc2c(c1)C(OC1CN3CCC1CC3)c1ccccc1CS2 (stereo not given)	6.3	104.8	-3.0	82.0*	-4.0	-15.1
Cc1ccc(N/N=C/c2c(O)n(-c3ccccc3)c(=O)[nH]c2=O)cc1	48.8	111.8	-5.6	3.0	24.0*	21.6
CC(C)[C@H]1C(=O)O[C@H](C(C)C)C(=O)N(C)[C@@H](C(C)C)C(=O)O[C@H](C(C)C)C(=O)N(C)[C@@H](C(C)C)C(=O)O[C@H](C(C)C)C(=O)N1C	52.9*	.	.	48.2	-3.4	46.8*	STAT1 inh-2=27.9;NFkB inh=4.2;STAT3 inh 2=17.2
CCC(=NCCc1c[nH]c2ccccc12)c1c(O)n(C)c(=O)n(C)c1=O	18.8	64.8	44.2*	8.5	1.4	8.1	STAT3 inh-2=47.4*;NFkB inh STAT3ct=3.1;STAT1 inh STAT3c=19.8*

From PubChem BioAssay
